Test results: ChEMBL document CHEMBL3351851, “Discovery and optimization of novel small-molecule HIV-1 entry inhibitors using field-based virtual screening and bioisosteric replacement” (Bioorg Med Chem Lett, 2014); call rule not given here

Experiments:
[1] = system: Human immunodeficiency virus 1; assay: Antiviral activity against HIV1 pseudotyped virus expressed in human U87 cells co-expressing AMLV envelope after 48 hrs by cell-based luciferase reporter gene assay; format: functional, organism-based; conditions: u-87mg atcc
How it was run: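 Single-round infection of U87-CD4/CCR5 or U87-CD4/CXCR4 cells (seeded at 1.2x10⁴/well, infected next day) with 20 ng p24 per well of luciferase-reporter pseudovirus made in 293T cells using pNL4-3-LucR⁺E⁻. Compounds were applied in six to nine serial dilutions (1:10 or 1:5) alongside DMSO, in triplicate. Luciferase was read at 48 h, and percent infection was taken relative to DMSO wells.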

[2] = system: Human immunodeficiency virus 1; assay: Antiviral activity against Human immunodeficiency virus type 1 (JRCSF ISOLATE) pseudotyped virus expressed in human U87 cells after 48 hrs by luciferase reporter gene assay; format: functional, cell-based, U-87MG ATCC; conditions: Human immunodeficiency virus 1, JRCSF ISOLATE, U-87 MG
How it was run: (§1)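 Envelope-pseudotyped, single-round luciferase-reporter virus was made in 293T cells co-transfected with pNL4-3-LucR+E- and the matching Env vector. U87-CD4/CCR5 or U87-CD4/CXCR4 cells were seeded at 1.2x10⁴ per well and infected next day with 20 ng p24 per well plus compound (6–9 dilutions, 1:10 or 1:5, triplicate) or DMSO. Luciferase was read at 48 h; % infection is relative to DMSO wells.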

[3] = system: Human immunodeficiency virus 1; assay: Antiviral activity against HIV1 isolate Hxbc2 pseudotyped virus expressed in human U87 cells after 48 hrs by luciferase reporter gene assay; format: functional, organism-based, U-87MG ATCC; conditions: Human immunodeficiency virus 1, isolate Hxbc2, U-87 MG; how it was run: as §1
[4] = system: Human immunodeficiency virus 1; assay: Antiviral activity against Human immunodeficiency virus type 1 (isolate YU2) pseudotyped virus expressed in human U87 cells after 48 hrs by cell-based luciferase reporter gene assay; format: functional, U-87MG ATCC; conditions: Human immunodeficiency virus 1, isolate YU2, U-87 MG; how it was run: as §1
[5] = system: Human immunodeficiency virus 2; assay: Antiviral activity against HIV2 isolate CDC310319 infected in human PBMC; format: functional, organism-based; conditions: Human immunodeficiency virus 2, isolate CDC310319
[6] = system: Human immunodeficiency virus 1; assay: Antiviral activity against HIV1 subtype A isolate 92UG037 infected in human PBMC; format: functional, organism-based; conditions: Human immunodeficiency virus 1, isolate 92UG037
[7] = system: Human immunodeficiency virus 1; assay: Antiviral activity against HIV1 subtype B isolate 91US004 infected in human PBMC; format: functional, organism-based; conditions: Human immunodeficiency virus 1, isolate 91US004
[8] = system: Human immunodeficiency virus 1; assay: Antiviral activity against HIV1 subtype B isolate 94US_33931N infected in human PBMC; format: functional, organism-based; conditions: Human immunodeficiency virus 1, isolate 94US_33931N
[9] = system: Human immunodeficiency virus 1; assay: Antiviral activity against HIV1 subtype C isolate 98US_MSC5016 infected in human PBMC; format: functional, organism-based; conditions: Human immunodeficiency virus 1, isolate 98US_MSC5016
[10] = system: Human immunodeficiency virus 1; assay: Antiviral activity against HIV1 subtype D isolate 99UG_A07412M1 infected in human PBMC; format: functional, organism-based; conditions: Human immunodeficiency virus 1, isolate 99UG_A07412M1
[11] = Antiviral index, ratio of TC50 for human PBMC to IC50 for HIV1 subtype A isolate 92UG037
[12] = Antiviral index, ratio of TC50 for human PBMC to IC50 for HIV1 subtype B isolate 91US004
[13] = Antiviral index, ratio of TC50 for human PBMC to IC50 for HIV1 subtype B isolate 94US_33931N
[14] = Antiviral index, ratio of TC50 for human PBMC to IC50 for HIV1 subtype C isolate 98US_MSC5016
[15] = Antiviral index, ratio of TC50 for human PBMC to IC50 for HIV1 subtype D isolate 99UG_A07412M1

Row | SMILES | IC50 [1] | IC50 [2] [nM] | IC50 [3] [nM] | IC50 [4] [nM] | also measured
1 | COc1cnc(-n2cnc(C)n2)c2[nH]cc(C(=O)C(=O)N3CC4CN(C(=O)c5ccccc5)CC4C3)c12 (stereo not given) | Not Active | 0.8 | 1 | – | –
2 | O=C(c1ccccc1)N1CC2CN(C(=O)c3ccc4c5c(cccc35)CC4)CC2C1 (stereo not given) | Not Active | 100000 | – | – | –
3 | O=C(CSc1ncnc2sccc12)N1CCN(C(=O)c2cccs2)CC1 | Not Active | – | – | 33700 | –
4 | O=C(Cc1cccc2ccccc12)N1CCN(C(=O)c2ccco2)CC1 | Not Active | – | – | 79400 | –
5 | O=C(COc1cccc2ccccc12)N1CCN(C(=O)c2ccccc2)CC1 | Not Active | – | – | 53500 | –
6 | COc1cnc(-n2cnc(C)n2)c2[nH]cc(C(=O)C(=O)N3CC4CN(C(=O)C5=CCCCC5)CC4C3)c12 (stereo not given) | Not Active | 2 | 0.6 | – | IC50 [5]: > 100000 nM; IC50 [6]: 25200 nM; IC50 [7]: 195 nM; IC50 [8]: 0.6 nM; IC50 [9]: 3900 nM; IC50 [10]: 490 nM; Ratio [11]: >3.97; Ratio [12]: >513; Ratio [13]: >166666; Ratio [14]: >25.6; Ratio [15]: >204
7 | Cc1cc(C)nc(SCC(=O)N2CCN(C(=O)c3ccccc3)CC2)n1 | Not Active | – | – | 153000 | –
8 | O=C(c1ccccc1)N1CCN(C(=O)c2ccc3c4c(cccc24)CC3)CC1 | Not Active | – | – | 13100 | –
9 | COc1cnc(Cl)c2[nH]cc(C(=O)C(=O)N3CC4CN(C(=O)c5ccccc5)CC4C3)c12 (stereo not given) | Not Active | 980 | 16800 | – | –
10 | COc1ncc(OC)c2c(C(=O)C(=O)N3CC4CN(C(=O)c5ccccc5)CC4C3)c[nH]c12 (stereo not given) | Not Active | 90 | 190 | – | –
